Screening results: PubChem, several laboratories
WT yeast gro inh: growth inhibition of WT yeast, mitochondrial fusion screen; mitochondrial fusion phenotypic screen, WT strain; actives 2.1% (n = 190,000); inhibition, % at 10 µM; in the data active = inhibition above about 58%; tested in S. cerevisiae
RAM network inh: blocks the yeast RAM network; S. cerevisiae dse1pr::URA3 reporter, 5-FOA growth OD615, 2 d; analog-sensitive cbk1-as2 kinase mutant strain; inhibition, % at 50 µM; actives 1.8% (n = 190,000); AID 868;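 active = inhibition above a set limit, 3 SD over mean compound inhibition, cut at about 8.4% in these data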;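 also: 0% = DMSO-only wells with no growth and 100% = 10 µM 1-NA-PP1 full growth; inhibition rescues growth on 5-FOA so higher OD means more RAM inhibition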
DAT uptake mod: changed human dopamine transporter uptake under cocaine IC80; Q01959; LLC-PK1 hDAT cells, [14C]-dopamine uptake with cocaine IC80; actives deviate in either direction; B-score at 10 µM; actives 1.3% (n = 110,000); AID 449768;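 active = Z score or B-score, a plate-position-corrected score, falls beyond the plate's 99.7% confidence bounds, in either direction; inactive = both scores lie inside the 99.7% bounds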;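 also: scored against the spread of the other compound wells on the same plate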
Target sequence (Q01959 whole entry, looked up): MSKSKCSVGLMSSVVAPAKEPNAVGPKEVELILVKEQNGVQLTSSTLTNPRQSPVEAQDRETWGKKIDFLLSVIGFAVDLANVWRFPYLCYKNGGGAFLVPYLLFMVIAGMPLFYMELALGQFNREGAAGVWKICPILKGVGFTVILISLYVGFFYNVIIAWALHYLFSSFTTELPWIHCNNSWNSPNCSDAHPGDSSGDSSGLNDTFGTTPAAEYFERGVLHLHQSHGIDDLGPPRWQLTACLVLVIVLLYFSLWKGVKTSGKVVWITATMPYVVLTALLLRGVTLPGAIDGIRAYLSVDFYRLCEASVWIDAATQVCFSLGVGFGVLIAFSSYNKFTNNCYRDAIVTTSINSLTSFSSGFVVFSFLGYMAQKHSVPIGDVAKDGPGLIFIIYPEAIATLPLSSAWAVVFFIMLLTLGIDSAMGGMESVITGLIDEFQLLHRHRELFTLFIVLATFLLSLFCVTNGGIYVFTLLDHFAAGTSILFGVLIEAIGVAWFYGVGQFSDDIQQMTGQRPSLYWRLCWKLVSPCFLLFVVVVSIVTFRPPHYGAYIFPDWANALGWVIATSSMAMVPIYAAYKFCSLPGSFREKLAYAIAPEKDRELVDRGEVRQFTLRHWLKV
Yeast growth inh: yeast BB579 growth reduction in restrictive medium. S. cerevisiae BB579 growth, OD615, 48 h. AID 804. inhibition, % at 10 µM. actives 0.51% (n = 140,000);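 active = inhibition above a set limit, 3 SD over the mean compound inhibition, cut at about 44% in these data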
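Test system: Saccharomyces cerevisiae DeaD strain BB579, replicative lifespan model yeast | Buffer or medium: Restrictive CSMM-D medium | Doses: One dose, 10 µM compound with 0.25% DMSO | Incubation: 48 h exposure, 30 °C | Detection: Culture absorbance at 615 nm | Control set: Amphotericin B at 10 µg/mL as positive control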
Yeast lifespan up: yeast lifespan extension | S. cerevisiae growth with nicotinamide, OD615; deaD strain in restrictive glucose medium | inhibition of the nicotinamide effect, % at 10 µM | actives 0.68% (n = 130,000) | AID 775;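 active = inhibition above a set limit, placed 3 SD over the median of all compounds, cut at about 26% in these data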;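 also: 0% = nicotinamide-treated wells and 100% = cells grown without nicotinamide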
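Test system – modified budding yeast, DeaD strain · Compound – single dose 10 µM compound, 0.25% DMSO · Times – culture preincubation 4 h, compound exposure 48 h, both 30 °C · Detection – optical density (absorbance) at 615 nm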
Measles CPE: protection of cells from measles virus. Measles virus-infected cells, CPE protection, absorbance. protection (pct of control), % at 4 µM. actives 1.5% (n = 140,000); in the data active = protection mostly above about 24%, no sharp cut-off; inactive = mostly below about 26%
Active calls of the source: *; / = no result shown. An excerpt weighted towards active compounds, which were near 6.1% of everything screened.

SMILES	WT yeast gro inh	RAM network inh	DAT uptake mod	Yeast growth inh	Yeast lifespan up	Measles CPE
O=C1S/C(=C\c2ccc(O)c([N+](=O)[O-])c2)C(=O)N1c1ccccc1Cl	79.6*	2.5	/	/	/	/
Cc1ccccc1N(CC(=O)N/N=C/c1cc(C)n(-c2ccccc2C)c1C)S(C)(=O)=O	-6.5	0.0	-2.69*	-14.9	-7.0	29.2
CCC(=O)NNc1ccc(Br)cc1	68.7*	-0.8	/	/	/	/
COCCN(C(=O)Cc1cccs1)C(C(=O)NCc1ccc(OC)cc1)c1ccc(C(C)C)cc1 (stereo unspecified)	61.3*	4.5	-0.166	-49.1	2.7	12.8
CC1CC(C)(C)Nc2ccc(N=O)cc21 (stereo unspecified)	74.8*	2.3	/	/	/	/
Cc1cc(C)c2cc(CN(Cc3ccco3)C(=S)NCC3CCCO3)c(=O)[nH]c2c1 (stereo unspecified)	6.7	0.7	/	/	/	/
CCCCCC[n+]1c(-c2ccc(Cl)cc2Cl)csc1Nc1ccccc1	18.5	9.0*	/	-30.2	3.2	8.5
Cn1c(SCC(=O)N(C2CCCCC2)C2CCCCC2)nnc1-c1cccs1	13.2	1.1	-0.263	-26.1	8.6	4.5
Clc1nssc1=Nc1ccccc1	18.1	-1.6	/	/	/	/
CCOC(=O)/C=C/C(=O)Nc1nccs1	-17.5	2.3	/	-13.4	2.3	7.1
CN1C=CC=C/C1=C1\SC(=S)N(CC(=O)O)C1=O	-9.3	0.0	/	/	/	/
Clc1ccc(N=c2ssnc2Cl)cc1	-6.4	-1.5	0.637	76.9*	/	12.7
CN(/N=C/c1ccc2c(c1)OCO2)c1ccccc1	49.1	4.1	/	-47.2	-10.2	10.3
CS(=O)(=O)N(CC(=O)N1CCOCC1)c1cccc([N+](=O)[O-])c1	-9.2	2.2	/	/	/	/
CC(=O)Nc1sc(C)c(C)c1C(=O)OCC(=O)N(C)C1CCS(=O)(=O)C1 (stereo unspecified)	20.8	0.9	/	-13.5	-3.6	2.5
O=C(CCN(NC(=O)c1ccccc1)C1=NS(=O)(=O)c2ccccc21)NC1CCCCC1	-3.3	6.9	/	-16.1	5.1	2.2
COc1ccc(C(=O)NNC(=O)CCn2nnc(-c3ccc(C)cc3)n2)cc1OC	-3.6	9.2*	/	/	/	/
COC(=O)Cn1c2ccc(F)cc2c2nc(C)sc21	6.3	-0.2	-0.623	-26.0	-14.7	18.2
CS(=O)(=O)N1CCN(C(=O)c2csc3ccccc23)CC1	-10.4	0.1	0.0227	-28.0	-13.8	61.3*
COc1ccc(NS(=O)(=O)c2cc(NC(=O)/C=C/c3ccccc3OC)ccc2N2CCCCC2)cc1	0.5	10.9*	/	-63.0	9.1	6.9
CCOC(=O)c1c(-c2ccc(-c3ccccc3)cc2)csc1NC(=O)CCN1CCOCC1	10.3	1.1	/	94.6*	-8.5	17.9
CNc1ccccc1C(C)(C)c1cc(-c2cccc(Br)c2)no1	72.7*	4.8	/	/	/	/
CCN(C(=O)c1cn(C)c(=O)c2cc(OC)c(OC)cc12)c1cc(OC)ccc1OC	-7.7	-1.3	0.102	-5.5	-10.2	14.3
Cc1ccc(C(=O)Nc2ccccc2N2CCN(C(=O)C(C)C)CC2)cc1	-17.0	2.5	0.45	-57.6	-3.9	5.6
CCOC(=O)C1=C(C)NC(SC)=NC1c1ccc(OC)cc1 (stereo unspecified)	1.4	-0.6	1.65	-24.6	/	4.5
SMILES	WT yeast gro inh	RAM network inh	DAT uptake mod	Yeast growth inh	Yeast lifespan up	Measles CPE
CCCS(=O)(=O)Nc1ccc2cn[nH]c2c1	-0.8	-0.8	/	/	/	/
CC(=O)Nc1nnc(-c2ccc3c(c2)CCCC3)o1	12.0	0.8	0.445	-7.5	-15.4	1.8
COc1ccccc1NC(=S)N(Cc1ccccn1)Cc1ccccc1Cl	67.1*	0.2	/	/	/	/
Cc1cc(C)n(C(=O)/C(C#N)=N/Nc2cc(Cl)cc(Cl)c2)n1	85.1*	1.2	/	/	/	/
COc1cccc(Nc2nc(NCCO)c3ccccc3n2)c1	60.4*	-0.1	-0.0815	-38.3	-3.9	7.4
Cc1nc2c(C(=O)O)cnn2c(C)c1Cc1ccccc1F	17.3	0.4	0.208	-36.5	-3.8	4.5
Cc1csc(C(C#N)C(=O)c2ccc(S(=O)(=O)N3CCCC3)cc2)n1 (stereo unspecified)	3.8	1.5	-0.298	-44.3	-0.6	3.9
O=C(Nc1ccc2nc(-c3ccco3)[nH]c2c1)c1ccco1	-11.4	1.2	3.02*	-23.4	-2.7	30.9
CC(C1CC1)N(Cc1ccccc1)C(=S)Nc1cccc(C(F)(F)F)c1 (stereo unspecified)	76.0*	6.1	/	-33.0	30.6*	3.5
COc1cc(/C=N/N=C(/C(=O)c2ccccc2)c2ccccc2)cc(OC)c1O	72.2*	0.0	/	-63.8	-2.6	22.8
Cn1c(SCc2cccc3ccccc23)nnc1-c1ccco1	7.5	0.7	2.73*	-30.5	-5.2	9.7
NS(=O)(=O)c1ccc(NC(=O)CSc2nnc(COc3ccccc3Cl)n2C2CC2)cc1	21.0	9.5*	-0.431	-46.5	-4.5	4.4
O=c1c2ccccc2nc2n1-c1ccccc1CCC2	18.1	0.8	-1.08	-32.4	-11.9	7.3
S=C(NCc1ccc(Cl)cc1Cl)NC1CCCCC1	83.4*	8.2	/	70.9*	4.2	4.0
CCOC(=O)Cc1csc(NC(=O)CSc2cc(Cl)ccc2Cl)n1	27.1	4.0	/	-5.1	6.0	29.1*
COC(=O)CNC(c1ccccc1)c1cc(C)ccc1NC(=O)CNC(=O)OCc1ccccc1 (stereo unspecified)	5.0	-1.0	0.33	-66.9	-4.3	12.2
Cc1ccc(CSc2ncnc3c2cnn3-c2ccc(C)cc2)cc1	13.6	9.5*	/	-28.2	4.5	9.7
O=C(OCC1OC2OC3(CCCCC3)OC2C2OC3(CCCCC3)OC12)c1ccccc1 (stereo unspecified)	73.7*	5.1	/	-48.3	-3.2	1.6
CCc1nn2cc(C(=O)c3cc(Cl)ccc3O)cnc2c1-c1ccc(F)cc1	80.8*	5.0	/	-32.5	5.5	17.4
Cc1nn2c(N3CCN(c4ccccn4)CC3)cc(C(C)C)nc2c1-c1ccccc1	97.4*	0.2	-0.487	-53.9	-9.8	16.6
CCN(CC(=O)NCc1cccs1)S(=O)(=O)c1ccc([N+](=O)[O-])cc1	-0.7	0.8	/	/	/	/
Cc1cc(C)n(C(=O)/C(C#N)=N\Nc2ccccc2[N+](=O)[O-])n1	-1.6	1.8	/	/	/	/
Cc1cc2c(cc(C(=O)O)n2C)s1	-9.3	-1.1	0.508	56.5*	-7.5	3.0
